Screens deposited in PubChem by several laboratories.
Most compounds without a hit are left out; they make up all but 2.6% or so of the library.
SMARCA2 act: SMARCA2 function activation, primary screen | MG213 cells, MMTV-luciferase reporter, dexamethasone, overnight | activation, % at 9.1 µM | 370,000 compounds, 1% hits | AID 652017; in the data active = activation above about 7.8%
ARFGAP1 inhibitor: inhibitors of rat ARFGAP1. 360,000 compounds, 0.26% hits. inhibition, % at 16.5 µM. Q62848. Arfgap1-stimulated ARF1 GTP hydrolysis, GDP FP detection;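 active = inhibition above a per-plate limit, mean inhibition of low control wells plus 3 SD, cut at about 25% in these data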
Target sequence (Q62848 1-136 limits assumed): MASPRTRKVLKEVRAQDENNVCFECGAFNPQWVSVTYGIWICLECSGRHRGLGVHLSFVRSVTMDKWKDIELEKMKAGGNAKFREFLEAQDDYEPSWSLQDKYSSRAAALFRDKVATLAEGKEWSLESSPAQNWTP
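system = rat Arfgap1 catalytic domain, aa 1-136 | technique = FP, GDP Alexa 633 tracer displaced from anti-GDP antibody, 620/688 nm | compound = one concentration, 16.5 µM, DMSO 1.26% | medium = HEPES-based buffer, pH 7.5 | timing = compound-enzyme preincubation 20 min, reaction 120 min, detection 60 min, 25 °C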
esBAF inh: blocks esBAF chromatin remodeling in mouse ES cells | 350,000 compounds, 2% hits | reporter increase, % at 12.5 µM | Bmi1-luciferase knock-in reporter, 24 h; 100% = twice the neutral-well signal; in the data active = activation above about 40%;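 also: a rise in the Bmi1 reporter signal indicates esBAF inhibition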
ASAP1 GAP inh: ASAP1 ArfGAP inhibition; Q9ULH1; ASAP1-stimulated ARF1 GTP hydrolysis, GDP FP detection; inhibition, % at 16.5 µM; 360,000 compounds, 0.19% hits; AID 624377; in the data active = inhibition above about 25%
Target sequence (Q9ULH1 325-724 limits assumed): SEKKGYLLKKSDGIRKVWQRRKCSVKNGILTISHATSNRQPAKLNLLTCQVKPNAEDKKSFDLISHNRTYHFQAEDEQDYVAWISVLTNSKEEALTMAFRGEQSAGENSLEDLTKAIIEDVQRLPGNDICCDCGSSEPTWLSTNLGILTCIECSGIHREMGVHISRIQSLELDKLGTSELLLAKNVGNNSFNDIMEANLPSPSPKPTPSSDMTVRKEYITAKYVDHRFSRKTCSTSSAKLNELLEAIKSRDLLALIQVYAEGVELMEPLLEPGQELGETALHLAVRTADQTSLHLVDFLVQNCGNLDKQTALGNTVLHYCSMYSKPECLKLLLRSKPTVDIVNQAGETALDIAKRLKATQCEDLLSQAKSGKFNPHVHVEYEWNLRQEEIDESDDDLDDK
SMARCA2 act conf: SMARCA2 activation, confirmation screen. activation, % at 9.1 µM. MG213 cells, MMTV-luciferase with dexamethasone, luminescence, overnight; MG213 cells expressing E1A, Rb sequestered; DMSO wells 0%, reference activator 100%. AID 652260. 3,500 compounds, 30% hits. shares compounds with SMARCA2 act;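 active = activation above its plate's cutoff, the mean activation of tested wells plus 3 SD, cut at about 7.9% in these data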
GAL4-VP16 Luc: counter-screen for SMARCA2 activators: GAL4-VP16 luciferase reporter activation; shares compounds with SMARCA2 act; HEK293 GAL4-VP16 pG5luc reporter, luciferase luminescence; scaled: DMSO wells 0%, SAHA wells 100%; activation, % at 9.1 µM; 3,500 compounds, 41% hits;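 active = activation above the solvent-only control well mean plus 3 SD, averaged across control plates, cut at about 5.2% in these data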
Each line names hits and unclear results; the compound was inactive in the other large screens (follow-up assays come after a bar, where shown); ! = a repeat was not active.

COc1ccccc1NC(=O)CCN1C(=O)c2ccccc2C1=O	SMARCA2 act 9.5 | SMARCA2 act conf inactive | GAL4-VP16 Luc inactive
CN1c2ccc(Br)cc2[C@H]2[C@H](CCN2C(=O)C2CC2)[C@@H]1CO	none (no result: SMARCA2 act, ARFGAP1 inhibitor, ASAP1 GAP inh)
O=C(C[C@H]1CC[C@@H](NC(=O)C2CCC2)[C@@H](CO)O1)Nc1nccs1	none (no result: SMARCA2 act, ARFGAP1 inhibitor, ASAP1 GAP inh)
Cc1ccc(CNC(=O)CCS(=O)(=O)c2ccc(C)cc2)cc1	SMARCA2 act 10.2 | SMARCA2 act conf inactive | GAL4-VP16 Luc inactive
Cc1ccc2oc(C(=O)Nc3cc(C)on3)c(C)c2c1	SMARCA2 act 9.4 | SMARCA2 act conf 8.2 | GAL4-VP16 Luc 8.0
COc1ccc(-c2cn3cc(C(=O)NN)ccc3n2)cc1	SMARCA2 act 11.2 (no result: esBAF inh) | SMARCA2 act conf 8.8 | GAL4-VP16 Luc 5.4
Cc1noc(/C=C/Nc2ccc(F)cc2F)c1[N+](=O)[O-]	SMARCA2 act 8.0 (no result: esBAF inh) | SMARCA2 act conf inactive | GAL4-VP16 Luc 10
O=C(N/N=C1\CCc2ccccc21)c1ccccc1O	SMARCA2 act 10.0 (no result: esBAF inh) | SMARCA2 act conf inactive | GAL4-VP16 Luc 7.4
Cc1cccc(NC(=O)Nc2nnc(N3CCCCC3C)s2)c1C (stereo not drawn)	SMARCA2 act 8.0 | SMARCA2 act conf inactive | GAL4-VP16 Luc inactive
O=C(Nc1ccccc1Cl)c1cc(C2CCCN(C(=O)CCc3ccccc3)C2)on1 (stereo not drawn)	none
CN(C)c1ncnc2c1nnn2C1OC(CO)C(O)C1O (stereo not drawn)	SMARCA2 act 12.9 | SMARCA2 act conf 16.7 | GAL4-VP16 Luc inactive
Cc1ccc(-n2nnc(-c3cnc4ccccc4c3)n2)cc1	none
O=C(COC(=O)CN1C(=O)c2ccccc2C1=O)Nc1ccc(S(=O)(=O)N2CCCC2)cc1	SMARCA2 act 9.4 | SMARCA2 act conf inactive | GAL4-VP16 Luc inactive
COC(=O)C1=C(C)N(Cc2ccccc2C(F)(F)F)C(=NCc2ccccc2)NC1c1ccc(F)cc1 (stereo not drawn)	none (no result: esBAF inh)
Cc1ccc(S(=O)(=O)N(C)C[C@@H]2Oc3ncc(-c4ccncc4)cc3C(=O)N([C@@H](C)CO)C[C@@H]2C)cc1	none (no result: SMARCA2 act, ARFGAP1 inhibitor, ASAP1 GAP inh)
COc1ccc(NC(=O)Nc2ccc3c(c2)C(=O)N([C@H](C)CO)C[C@H](C)[C@H](CN(C)S(=O)(=O)c2ccc(C)cc2)OCCCC[C@@H](C)O3)cc1	none (no result: SMARCA2 act, ARFGAP1 inhibitor, ASAP1 GAP inh)
O=C(Nc1ccccc1F)N[C@H]1C=C[C@@H](CC(=O)N2CCCCC2)O[C@H]1CO	none (no result: SMARCA2 act, ARFGAP1 inhibitor, ASAP1 GAP inh)
Cc1ccccc1-c1cnc2c(c1)C(=O)N([C@@H](C)CO)C[C@H](C)[C@H](CN(C)C(=O)CC1CC1)O2	none (no result: SMARCA2 act, ARFGAP1 inhibitor, ASAP1 GAP inh)
COc1cccc(-c2cn(CC[C@@H]3CC[C@H](NC(C)=O)[C@H](CO)O3)nn2)c1	none (no result: SMARCA2 act, ARFGAP1 inhibitor, ASAP1 GAP inh)
O=C(NC(=O)c1ccc(F)cc1)Nc1nc(-c2cccs2)cc(C(F)(F)F)n1	SMARCA2 act 8.4 | SMARCA2 act conf inactive | GAL4-VP16 Luc inactive
COc1ccc(-c2ccc3c(c2)[C@H]2[C@H](CCN2S(=O)(=O)c2ccccc2F)[C@H](CO)N3C)cc1	none (no result: SMARCA2 act, ARFGAP1 inhibitor, ASAP1 GAP inh)
COc1ccc(C(=O)Nc2ccccc2C(=O)N/N=C/c2ccncc2)cc1OC	SMARCA2 act 8.5 (no result: esBAF inh) | SMARCA2 act conf 18 | GAL4-VP16 Luc 6.0
Oc1ccc(/C=N/Nc2ccnc3cc(Cl)ccc23)c(O)c1	SMARCA2 act 15.4 | SMARCA2 act conf 18.4 | GAL4-VP16 Luc inactive
O=C(C=C1NCCN1)c1ccccc1	none
CC(O)CNc1nc2c(c(=O)n(Cc3ccccc3)c(=O)n2C)n1C (stereo not drawn)	SMARCA2 act 9.7 | SMARCA2 act conf inactive | GAL4-VP16 Luc inactive
Cc1nc(Nc2ccc(S(N)(=O)=O)cc2)sc1-c1ccccc1	none
O=C(C[C@@H]1CC[C@H]2[C@@H](COC[C@H](O)CN2C(=O)Nc2ccc(Cl)c(Cl)c2)O1)NCc1ccc(F)cc1	none (no result: SMARCA2 act, ARFGAP1 inhibitor, ASAP1 GAP inh)
O=C1Nc2ccccc2/C1=N\N=C\c1ccc(O)c(O)c1	SMARCA2 act 9.5 (no result: esBAF inh) | SMARCA2 act conf inactive | GAL4-VP16 Luc 6.4
